Results taken from ChEMBL document CHEMBL1909579, “New bioactive macrocyclic diterpenoids from Jatropha multifida” (Bioorg Med Chem Lett, 2011).
≈ marks a conversion by molar mass, not a printed value.

Key:
HeLa = experiment: Cytotoxicity against human HeLa cells by MTT assay; format: functional, cell-based
Outline: (§1)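 MTT read-out following Mosmann's method; IC50 for each cell line derived from four individual observations.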

[1] = Cytotoxicity against human MDA231 cells by MTT assay; format: functional, cell-based; settings: MDA-MB-231; outline: as §1
A549 = experiment: Cytotoxicity against human A549 cells by MTT assay; format: functional, cell-based; outline: as §1
MCF7 = experiment: Cytotoxicity against human MCF7 cells by MTT assay; format: functional, cell-based
Outline: (§2)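 MTT assay following Mosmann's method. Each IC50 was derived from four individual observations for each cell line.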

Staphylococcus aureus [2] = experiment: Antimicrobial activity against Staphylococcus aureus MTCC 96 by microtiter broth dilution method; format: functional
Outline: (§3)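 MIC determined by microtiter broth dilution, with neomycin as the reference control; each organism's value derived from four individual observations.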

Staphylococcus aureus [3] = experiment: Antimicrobial activity against Staphylococcus aureus MLS16 MTCC 96 by microtiter broth dilution method; format: functional; settings: MLS16 MTCC 2940, in the assay text read “MTCC 2940” for “MTCC 96”; outline: as §3
[4] = Cytotoxicity against mouse Neuro2a cells by MTT assay; format: functional, cell-based; settings: N2a; outline: as §2
Bacillus subtilis = experiment: Antimicrobial activity against Bacillus subtilis MTCC 121 by microtiter broth dilution method; format: functional; outline: as §3
Pseudomonas aeruginosa = experiment: Antimicrobial activity against Pseudomonas aeruginosa MTCC 2453 by microtiter broth dilution method; format: functional; outline: as §3
Raoultella planticola = experiment: Antimicrobial activity against Klebsiella planticola MTCC 530 by microtiter broth dilution method; format: functional; outline: as §3
Escherichia coli = experiment: Antimicrobial activity against Escherichia coli MTCC 739 by microtiter broth dilution method; format: functional; outline: as §3

| MIC (Bacillus subtilis) | MIC (Pseudomonas aeruginosa) | MIC (Escherichia coli) | SMILES | IC50 (HeLa) | IC50 [1] | IC50 (A549) | IC50 (MCF7) | MIC (Staphylococcus aureus [2]) | MIC (Staphylococcus aureus [3]) | IC50 [4] | MIC (Raoultella planticola) |
| --- | --- | --- | --- | --- | --- | --- | --- | --- | --- | --- | --- |
| – | – | – | COc1cccc2c1C(=O)c1c(O)c3c(c(O)c1C2=O)C[C@@](O)(C(=O)CO)C[C@@H]3O[C@H]1C[C@H](N)[C@H](O)[C@H](C)O1 [DOXORUBICIN] | < 1 µM | < 1 µM | – | – | – | – | – | – |
| 4.68 mg/L (≈ 13.9 µM) | 9.37 mg/L (≈ 27.8 µM) | 4.68 mg/L (≈ 13.9 µM) | C[C@H]1C[C@@H]2[C@H](CC[C@](C)(O)/C=C3\[C@H](O)[C@@H](C)C[C@@]3(O)C1=O)C2(C)C [MULTIFIDANOL] | 15.4 µM | 7.04 µM | 6.27 µM | 6.39 µM | 18.8 mg/L (≈ 55.7 µM) | 18.8 mg/L (≈ 55.7 µM) | 6.35 µM | 9.37 mg/L (≈ 27.8 µM) |
| – | – | – | CC1=C[C@@]2(O)C(=O)[C@@H](C)C[C@@H]3[C@H](CC[C@](C)(O)/C=C/2[C@@H]1O)C3(C)C [MULTIFIDENOL] | 7.56 µM | 5.39 µM | 12.5 µM | 8.57 µM | 4.68 mg/L (≈ 14 µM) | 4.68 mg/L (≈ 14 µM) | 5.6 µM | – |
